Reference: ChEMBL document CHEMBL2157880, “Synthesis, antimycobacterial and antibacterial activity of ciprofloxacin derivatives containing a N-substituted benzyl moiety” (2012)
Converted amounts (≈) assume the structure as drawn.

These compounds were tested on Pseudomonas aeruginosa (assay: Antibacterial activity against Pseudomonas aeruginosa 10-18 after 18 to 24 hrs by NCCLS method).
Type: functional
Outline: (§1)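 Standard NCCLS (M100-S11) MIC testing against Gram-positive and Gram-negative strains. Plates were incubated at 35 °C for 18–24 h. The MIC was read as the lowest concentration giving complete inhibition of visible bacterial growth.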

SMILES | MIC [mg/L]
O=C(O)c1cn(C2CC2)c2cc(N3CCN(Cc4ccc(OCc5ccccc5)cc4)CC3)c(F)cc2c1=O | 64 (≈ 121 µM)

What follows are compounds tested on Klebsiella pneumoniae (assay: Antibacterial activity against extended spectrum beta-lactamases producing Klebsiella pneumoniae 10-1 after 18 to 24 hrs by NCCLS method).
Type: functional
Outline: as §1

SMILES | MIC [mg/L]
O=C(O)c1cn(C2CC2)c2cc(N3CCN(Cc4ccc(OCc5ccccc5)cc4)CC3)c(F)cc2c1=O | > 128

What follows are compounds tested on Staphylococcus aureus (assay: Antibacterial activity against methicillin-resistant Staphylococcus aureus 10-11 after 18 to 24 hrs by NCCLS method).
Type: functional
Outline: (§2)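 Incubated at 35 °C for 18–24 h under NCCLS (M100-S11) standards. MIC was read as the lowest concentration giving complete inhibition of visible bacterial growth.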

SMILES | MIC [mg/L]
O=C(O)c1cn(C2CC2)c2cc(N3CCN(Cc4ccc(OCc5ccccc5)cc4)CC3)c(F)cc2c1=O | 32 (≈ 60.7 µM)

The compounds below were run on Klebsiella pneumoniae (assay: Antibacterial activity against extended spectrum beta-lactamases producing Klebsiella pneumoniae 10-2 after 18 to 24 hrs by NCCLS method).
Type: functional
Outline: as §1

SMILES | MIC [mg/L]
O=C(O)c1cn(C2CC2)c2cc(N3CCN(Cc4ccc(OCc5ccccc5)cc4)CC3)c(F)cc2c1=O | > 128

The compounds below were run on Streptococcus pneumoniae (assay: Antibacterial activity against Streptococcus pneumoniae 10-6 after 18 to 24 hrs by NCCLS method).
Type: functional
Outline: as §1

SMILES | MIC [mg/L]
O=C(O)c1cn(C2CC2)c2cc(N3CCN(Cc4ccc(OCc5ccccc5)cc4)CC3)c(F)cc2c1=O | 32 (≈ 60.7 µM)

These compounds were tested on Escherichia coli (assay: Antibacterial activity against Escherichia coli 10-3 after 18 to 24 hrs by NCCLS method).
Type: functional
Outline: as §1

SMILES | MIC [mg/L]
O=C(O)c1cn(C2CC2)c2cc(N3CCN(Cc4ccc(OCc5ccccc5)cc4)CC3)c(F)cc2c1=O | > 128

The compounds below were run on Escherichia coli (assay: Antibacterial activity against extended spectrum beta-lactamases producing Escherichia coli 10-3 after 18 to 24 hrs by NCCLS method).
Type: functional
Outline: as §1

SMILES | MIC [mg/L]
O=C(O)c1cn(C2CC2)c2cc(N3CCN(Cc4ccc(OCc5ccccc5)cc4)CC3)c(F)cc2c1=O | > 128

The compounds below were run on Streptococcus pneumoniae (assay: Antibacterial activity against Streptococcus pneumoniae 10-1 after 18 to 24 hrs by NCCLS method).
Type: functional
Outline: as §1

SMILES | MIC [mg/L]
O=C(O)c1cn(C2CC2)c2cc(N3CCN(Cc4ccc(OCc5ccccc5)cc4)CC3)c(F)cc2c1=O | 8 (≈ 15.2 µM)

The compounds below were run on Enterococcus faecalis (assay: Antibacterial activity against Enterococcus faecalis 10-7 after 18 to 24 hrs by NCCLS method).
Type: functional
Outline: as §1

SMILES | MIC [mg/L]
O=C(O)c1cn(C2CC2)c2cc(N3CCN(Cc4ccc(OCc5ccccc5)cc4)CC3)c(F)cc2c1=O | 32 (≈ 60.7 µM)

These compounds were tested on Enterococcus faecium (assay: Antibacterial activity against Enterococcus faecium 10-6 after 18 to 24 hrs by NCCLS method).
Type: functional
Outline: as §1

SMILES | MIC [mg/L]
O=C(O)c1cn(C2CC2)c2cc(N3CCN(Cc4ccc(OCc5ccccc5)cc4)CC3)c(F)cc2c1=O | 8 (≈ 15.2 µM)

These compounds were tested on Klebsiella pneumoniae (assay: Antibacterial activity against Klebsiella pneumoniae 10-3 after 18 to 24 hrs by NCCLS method).
Type: functional
Outline: as §1

SMILES | MIC [mg/L]
O=C(O)c1cn(C2CC2)c2cc(N3CCN(Cc4ccc(OCc5ccccc5)cc4)CC3)c(F)cc2c1=O | 32 (≈ 60.7 µM)

These compounds were tested on Pseudomonas aeruginosa (assay: Antibacterial activity against Pseudomonas aeruginosa 10-15 after 18 to 24 hrs by NCCLS method).
Type: functional
Outline: as §1

SMILES | MIC [mg/L]
O=C(O)c1cn(C2CC2)c2cc(N3CCN(Cc4ccc(OCc5ccccc5)cc4)CC3)c(F)cc2c1=O | 128 (≈ 243 µM)

Each compound was assayed on Pseudomonas aeruginosa (assay: Antibacterial activity against Pseudomonas aeruginosa 10-9 after 18 to 24 hrs by NCCLS method).
Type: functional
Outline: as §1

SMILES | MIC [mg/L]
O=C(O)c1cn(C2CC2)c2cc(N3CCN(Cc4ccc(OCc5ccccc5)cc4)CC3)c(F)cc2c1=O | 32 (≈ 60.7 µM)

What follows are compounds tested on Enterococcus faecium (assay: Antibacterial activity against Enterococcus faecium 10-9 after 18 to 24 hrs by NCCLS method).
Type: functional
Outline: as §1

SMILES | MIC [mg/L]
O=C(O)c1cn(C2CC2)c2cc(N3CCN(Cc4ccc(OCc5ccccc5)cc4)CC3)c(F)cc2c1=O | 32 (≈ 60.7 µM)

Each compound was assayed on Mycobacterium tuberculosis (assay: Antimycobacterial activity against Mycobacterium tuberculosis H37Rv ATCC 27294 by microplate alamar blue assay).
Type: functional
Outline: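 Microplate Alamar Blue fluorescence assay on strain H37Rv ATCC 27294. MIC was the lowest concentration cutting fluorescence by ≥90% against the mean of replicate bacterium-only controls.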

SMILES | MIC [mg/L]
O=C(O)c1cn(C2CC2)c2cc(N3CCN(Cc4ccc(OCc5ccccc5)cc4)CC3)c(F)cc2c1=O | 32 (≈ 60.7 µM)

What follows are compounds tested on Staphylococcus aureus (assay: Antibacterial activity against methicillin-resistant Staphylococcus aureus 10-13 after 18 to 24 hrs by NCCLS method).
Type: functional
Outline: as §2

SMILES | MIC [mg/L]
O=C(O)c1cn(C2CC2)c2cc(N3CCN(Cc4ccc(OCc5ccccc5)cc4)CC3)c(F)cc2c1=O | 128 (≈ 243 µM)

These compounds were tested on Staphylococcus aureus (assay: Antibacterial activity against methicillin-resistant Staphylococcus aureus 10-15 after 18 to 24 hrs by NCCLS method).
Type: functional
Outline: as §2

SMILES | MIC [mg/L]
O=C(O)c1cn(C2CC2)c2cc(N3CCN(Cc4ccc(OCc5ccccc5)cc4)CC3)c(F)cc2c1=O | 128 (≈ 243 µM)

The compounds below were run on Staphylococcus epidermidis (assay: Antibacterial activity against methicillin-resistant Staphylococcus epidermidis 10-13 after 18 to 24 hrs by NCCLS method).
Type: functional
Outline: as §2

SMILES | MIC [mg/L]
O=C(O)c1cn(C2CC2)c2cc(N3CCN(Cc4ccc(OCc5ccccc5)cc4)CC3)c(F)cc2c1=O | 32 (≈ 60.7 µM)

The compounds below were run on Staphylococcus epidermidis (assay: Antibacterial activity against methicillin-sensitive Staphylococcus epidermidis 10-15 after 18 to 24 hrs by NCCLS method).
Type: functional
Outline: as §2

SMILES | MIC [mg/L]
O=C(O)c1cn(C2CC2)c2cc(N3CCN(Cc4ccc(OCc5ccccc5)cc4)CC3)c(F)cc2c1=O | 32 (≈ 60.7 µM)

Each compound was assayed on Escherichia coli (assay: Antibacterial activity against Escherichia coli 10-1 after 18 to 24 hrs by NCCLS method).
Type: functional
Outline: as §1

SMILES | MIC [mg/L]
O=C(O)c1cn(C2CC2)c2cc(N3CCN(Cc4ccc(OCc5ccccc5)cc4)CC3)c(F)cc2c1=O | > 128

These compounds were tested on Staphylococcus epidermidis (assay: Antibacterial activity against methicillin-sensitive Staphylococcus epidermidis 10-11 after 18 to 24 hrs by NCCLS method).
Type: functional
Outline: as §1

SMILES | MIC [mg/L]
O=C(O)c1cn(C2CC2)c2cc(N3CCN(Cc4ccc(OCc5ccccc5)cc4)CC3)c(F)cc2c1=O | 1 (≈ 1.9 µM)

These compounds were tested on Escherichia coli (assay: Antibacterial activity against extended spectrum beta-lactamases producing Escherichia coli 10-2 after 18 to 24 hrs by NCCLS method).
Type: functional
Outline: as §1

SMILES | MIC [mg/L]
O=C(O)c1cn(C2CC2)c2cc(N3CCN(Cc4ccc(OCc5ccccc5)cc4)CC3)c(F)cc2c1=O | > 128

What follows are compounds tested on Enterococcus faecalis (assay: Antibacterial activity against Enterococcus faecalis 10-5 after 18 to 24 hrs by NCCLS method).
Type: functional
Outline: as §1

SMILES | MIC [mg/L]
O=C(O)c1cn(C2CC2)c2cc(N3CCN(Cc4ccc(OCc5ccccc5)cc4)CC3)c(F)cc2c1=O | 8 (≈ 15.2 µM)

The compounds below were run on Staphylococcus aureus (assay: Antibacterial activity against Staphylococcus aureus ATCC 2592 after 18 to 24 hrs by NCCLS method).
Type: functional
Outline: as §1

SMILES | MIC [mg/L]
O=C(O)c1cn(C2CC2)c2cc(N3CCN(Cc4ccc(OCc5ccccc5)cc4)CC3)c(F)cc2c1=O | 4 (≈ 7.58 µM)

These compounds were tested on Pseudomonas aeruginosa (assay: Antibacterial activity against Pseudomonas aeruginosa 10-20 after 18 to 24 hrs by NCCLS method).
Type: functional
Outline: as §1

SMILES | MIC [mg/L]
O=C(O)c1cn(C2CC2)c2cc(N3CCN(Cc4ccc(OCc5ccccc5)cc4)CC3)c(F)cc2c1=O | 32 (≈ 60.7 µM)

What follows are compounds tested on Staphylococcus aureus (assay: Antibacterial activity against methicillin-sensitive Staphylococcus aureus 10-14 after 18 to 24 hrs by NCCLS method).
Type: functional
Outline: as §1

SMILES | MIC [mg/L]
O=C(O)c1cn(C2CC2)c2cc(N3CCN(Cc4ccc(OCc5ccccc5)cc4)CC3)c(F)cc2c1=O | 0.5 (≈ 0.948 µM)

The compounds below were run on Klebsiella pneumoniae (assay: Antibacterial activity against Klebsiella pneumoniae 10-2 after 18 to 24 hrs by NCCLS method).
Type: functional
Outline: as §1

SMILES | MIC [mg/L]
O=C(O)c1cn(C2CC2)c2cc(N3CCN(Cc4ccc(OCc5ccccc5)cc4)CC3)c(F)cc2c1=O | > 128

What follows are compounds tested on Enterococcus faecalis (assay: Antibacterial activity against Enterococcus faecalis 10-6 after 18 to 24 hrs by NCCLS method).
Type: functional
Outline: as §1

SMILES | MIC [mg/L]
O=C(O)c1cn(C2CC2)c2cc(N3CCN(Cc4ccc(OCc5ccccc5)cc4)CC3)c(F)cc2c1=O | 64 (≈ 121 µM)

What follows are compounds tested on Pseudomonas aeruginosa (assay: Antibacterial activity against Pseudomonas aeruginosa 10-12 after 18 to 24 hrs by NCCLS method).
Type: functional
Outline: as §1

SMILES | MIC [mg/L]
O=C(O)c1cn(C2CC2)c2cc(N3CCN(Cc4ccc(OCc5ccccc5)cc4)CC3)c(F)cc2c1=O | 32 (≈ 60.7 µM)

The compounds below were run on Klebsiella pneumoniae (assay: Antibacterial activity against Klebsiella pneumoniae 10-4 after 18 to 24 hrs by NCCLS method).
Type: functional
Outline: as §1

SMILES | MIC [mg/L]
O=C(O)c1cn(C2CC2)c2cc(N3CCN(Cc4ccc(OCc5ccccc5)cc4)CC3)c(F)cc2c1=O | > 128

What follows are compounds tested on Staphylococcus epidermidis (assay: Antibacterial activity against methicillin-resistant Staphylococcus epidermidis 10-10 after 18 to 24 hrs by NCCLS method).
Type: functional
Outline: as §2

SMILES | MIC [mg/L]
O=C(O)c1cn(C2CC2)c2cc(N3CCN(Cc4ccc(OCc5ccccc5)cc4)CC3)c(F)cc2c1=O | 16 (≈ 30.3 µM)

What follows are compounds tested on Escherichia coli (assay: Antibacterial activity against Escherichia coli ATCC 25922 after 18 to 24 hrs by NCCLS method).
Type: functional
Outline: as §1

SMILES | MIC [mg/L]
O=C(O)c1cn(C2CC2)c2cc(N3CCN(Cc4ccc(OCc5ccccc5)cc4)CC3)c(F)cc2c1=O | 1 (≈ 1.9 µM)

What follows are compounds tested on Escherichia coli (assay: Antibacterial activity against extended spectrum beta-lactamases producing Escherichia coli 10-4 after 18 to 24 hrs by NCCLS method).
Type: functional
Outline: as §1

SMILES | MIC [mg/L]
O=C(O)c1cn(C2CC2)c2cc(N3CCN(Cc4ccc(OCc5ccccc5)cc4)CC3)c(F)cc2c1=O | > 128

What follows are compounds tested on Escherichia coli (assay: Antibacterial activity against Escherichia coli 10-2 after 18 to 24 hrs by NCCLS method).
Type: functional
Outline: as §1

SMILES | MIC [mg/L]
O=C(O)c1cn(C2CC2)c2cc(N3CCN(Cc4ccc(OCc5ccccc5)cc4)CC3)c(F)cc2c1=O | 32 (≈ 60.7 µM)

What follows are compounds tested on Staphylococcus aureus (assay: Antibacterial activity against methicillin-sensitive Staphylococcus aureus 10-13 after 18 to 24 hrs by NCCLS method).
Type: functional
Outline: as §1

SMILES | MIC [mg/L]
O=C(O)c1cn(C2CC2)c2cc(N3CCN(Cc4ccc(OCc5ccccc5)cc4)CC3)c(F)cc2c1=O | 0.5 (≈ 0.948 µM)

The compounds below were run on Klebsiella pneumoniae (assay: Antibacterial activity against extended spectrum beta-lactamases producing Klebsiella pneumoniae 10-3 after 18 to 24 hrs by NCCLS method).
Type: functional
Outline: as §1

SMILES | MIC [mg/L]
O=C(O)c1cn(C2CC2)c2cc(N3CCN(Cc4ccc(OCc5ccccc5)cc4)CC3)c(F)cc2c1=O | > 128

Each compound was assayed on Staphylococcus aureus (assay: Antibacterial activity against methicillin-sensitive Staphylococcus aureus 10-11 after 18 to 24 hrs by NCCLS method).
Type: functional
Outline: as §1

SMILES | MIC [mg/L]
O=C(O)c1cn(C2CC2)c2cc(N3CCN(Cc4ccc(OCc5ccccc5)cc4)CC3)c(F)cc2c1=O | 0.25 (≈ 0.474 µM)

What follows are compounds tested on Pseudomonas aeruginosa (assay: Antibacterial activity against Pseudomonas aeruginosa 10-5 after 18 to 24 hrs by NCCLS method).
Type: functional
Outline: as §1

SMILES | MIC [mg/L]
O=C(O)c1cn(C2CC2)c2cc(N3CCN(Cc4ccc(OCc5ccccc5)cc4)CC3)c(F)cc2c1=O | 16 (≈ 30.3 µM)
